The nature of series [1]: Toxicity in BALB/c athymic nu/nu mouse xenografted with human NCI-H1975 cells assessed as mouse death at 200 mg/kg, iv administered once a week for 3 weeks. The series is classed as organism-based. The following applies: in vivo, 504 h. The gist of the method: (§1)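 Athymic BALB/c-nu/nude mice bearing NCI-H1975 human lung carcinoma xenografts, n = 6 per group. Compounds were given i.v. at 200 mg/kg once weekly for three weeks. Deaths and body weight loss were recorded. Tumor growth inhibition was calculated from mean treated versus mean control tumor volumes.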
On the technique in general: Xenograft models place foreign cells or tissue in a host animal.

Series [2] deals with A2780. The experiment in a line: Cytotoxicity against human A2780 cells assessed as cell growth inhibition. The series is classed as functional, cell-based.
Series [3] addresses T1, Heat shock protein HSP90 (Homo sapiens, UniProt P07900+P08238). The series can be described thus: Inhibition of HSP90 (unknown origin) assessed as HER2 degradation by cell-based assay.
The nature of series [4]: Toxicity in BALB/c nu/nu mouse xenografted with human A2780 cells assessed as effect on body weight at 50 mg/kg, iv administered 3 times a week for 2 weeks starting from 5 to 6 days post tumor inoculation. Format: organism-based. The following applies: in vivo. In outline: (§2)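 Human A2780 ovarian adenocarcinoma cells were cultured and implanted into BALB/c-nu/nude mice, n = 6 per group. Tumor size and volume were measured 5 or 6 days later. Compounds were suspended in 1% carboxymethyl cellulose and given intravenously. Deaths and body weight were monitored. Tumor growth inhibition = [1 − (mean treated tumor volume)/(mean control tumor volume)] × 100%.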

Series [5] deals with NCI-H1975. The series can be described thus: Antitumor activity against human NCI-H1975 cells xenografted in BALB/c athymic nu/nu mouse assessed as tumor growth inhibition at 200 mg/kg, iv administered once a week for 3 weeks relative to control. The following applies: 504 h, read-out: TGI. The series is classed as functional. In outline:
as §1

Series [6] deals with A2780. The series can be described thus: Antitumor activity against human A2780 cells xenografted in BALB/c nu/nu mouse assessed as tumor growth inhibition at 50 mg/kg, iv administered 3 times a week for 2 weeks starting from 5 to 6 days post tumor inoculation relative to control. The series is classed as functional. Particulars: read-out: TGI. In outline: as §2
A short description of series [7]: Toxicity in BALB/c athymic nu/nu mouse xenografted with human NCI-H1975 cells assessed as effect on body weight at 200 mg/kg, iv administered once a week for 3 weeks. The series is classed as organism-based. The following applies: in vivo, 504 h. In outline: as §1
Series [8] can be described thus: Toxicity in BALB/c nu/nu mouse xenografted with human A2780 cells assessed as mouse death at 50 mg/kg, iv administered 3 times a week for 2 weeks starting from 5 to 6 days post tumor inoculation. Particulars: in vivo. Format: organism-based. The gist of the method:
as §2

The target in series [9] is T1, Heat shock protein HSP90. The experiment in a line: Inhibition of HSP90 ATPase activity (unknown origin). Format: protein assay.
In series [10] the test system is HCT-116. The series can be described thus: Cytotoxicity against human HCT116 cells assessed as cell growth inhibition. Format: functional, cell-based.
For series [11], the system named is A2780. The series can be described thus: Antitumor activity against human A2780 cells xenografted in BALB/c nu/nu mouse assessed as tumor growth inhibition at 50 mg/kg, iv administered 3 times a week for 3 weeks starting from 5 to 6 days post tumor inoculation relative to control. The series is classed as functional. Particulars: read-out: TGI. In outline:
as §2

The nature of series [12]: Toxicity in BALB/c nu/nu mouse xenografted with human A2780 cells assessed as mouse death at 50 mg/kg, iv administered 3 times a week for 3 weeks starting from 5 to 6 days post tumor inoculation. The series is classed as organism-based. The following applies: in vivo. The gist of the method:
as §2

Series [13] is described as follows: Toxicity in BALB/c nu/nu mouse xenografted with human A2780 cells assessed as effect on body weight at 50 mg/kg, iv administered 3 times a week for 3 weeks starting from 5 to 6 days post tumor inoculation. The series is classed as organism-based. Particulars: in vivo. In outline:
as §2

Series [14] deals with NCI-H1975. The experiment in a line: Antitumor activity against human NCI-H1975 cells xenografted in BALB/c athymic nu/nu mouse assessed as tumor growth inhibition at 150 mg/kg, iv administered once a week for 3 weeks relative to control. The following applies: 504 h, read-out: TGI.
Series [15] in a line: Toxicity in BALB/c athymic nu/nu mouse xenografted with human NCI-H1975 cells assessed as mouse death at 150 mg/kg, iv administered once a week for 3 weeks. Format: organism-based. The following applies: in vivo, 504 h.
A short description of series [16]: Toxicity in BALB/c athymic nu/nu mouse xenografted with human NCI-H1975 cells assessed as effect on body weight at 150 mg/kg, iv administered once a week for 3 weeks. The series is classed as organism-based. Particulars: in vivo, 504 h.

Consider four compounds from ChEMBL document CHEMBL4627371, “Discovery of novel heat shock protein (Hsp90) inhibitors based on luminespib with potent antitumor activity” (Bioorg Med Chem Lett, 2020).

The structures appear in SMILES notation.

In the case of `CCNC(=O)c1noc(-c2cc(C(C)C)c(O)cc2O)c1-c1cn[nH]c1`, the Activity result in series [1], in series [4], in series [7] and in series [8] was “Non-Toxic” in each case. Also, the half-maximal inhibitory concentration (IC50) in series [2] worked out at 38 nM; in series [3], 13 nM; in series [9] it was 469 nM; in series [10], 43 nM. The inhibition in vivo at 200 mg/kg in series [5] was 55.4%. The inhibition in vivo at 50 mg/kg in series [6] came out at 47.6%.

Turning to `CCNC(=O)c1noc(-c2cc(C(C)C)c(O)cc2O)c1-c1cc(CO)no1`, the inhibition in vivo at 50 mg/kg in series [11] was found to be 47%. The Activity result in [1], in series [12], in series [13] and in [7] was “Non-Toxic” throughout. In addition, the IC50 in [2] came out at 5 nM; in series [3], 42 nM; in [9] it was 279 nM; in [10], 13 nM. Besides, the inhibition in vivo at 200 mg/kg in series [5] stood at 50.9%.

In the case of `CCNC(=O)c1cc(-c2c(C(=O)NCC)noc2-c2cc(C(C)C)c(O)cc2O)on1`, the inhibition in vivo at 50 mg/kg in series [11] is 52%. Moreover, the Activity result in [1], in series [12], in [13] and in [7] was “Non-Toxic” throughout. Besides, the concentration for half-maximal inhibition (IC50) worked out at 43 nM in [2], 28 nM in [3], 284 nM in series [9] and 14 nM in series [10]. Moreover, in series [5], the inhibition in vivo at 200 mg/kg was 44%.

For `CCNC(=O)c1noc(-c2cc(C(C)C)c(O)cc2O)c1-c1ccc(CN2CCOCC2)cc1` [LUMINESPIB], in series [11], the inhibition in vivo at 50 mg/kg stood at 48%. The IC50 in series [2] is 6 nM; in series [10], 20 nM. For the same compound, in series [14], the inhibition in vivo at 150 mg/kg worked out at 43.5%. The Activity result in [12], in [13], in series [15] and in series [16] was “Non-Toxic” throughout.

For orientation: IC50 means the concentration that inhibits the measured activity by half.
